Columns and labels:
[1] = system: MDA-MB-468 cells; test: ERK phosphorylation immunoblot in MDA-MB-468 cells; format: cell-based, human
[2] = system: BT474 cells; test: ERK phosphorylation immunoblot in BT474 cells; format: cell-based, human
[3] = system: SKBr3 cells; test: ERK phosphorylation immunoblot in SKBr3 cells; format: cell-based, human
[4] = target: T1, recombinant human ACSS1 (Homo sapiens, UniProt Q9NUB1); test: TranScreener AMP biochemical assay of ACSS1 activity; conditions: regardless of the substrate (acetate or propionate)
T1 sequence (Q9NUB1 38-689): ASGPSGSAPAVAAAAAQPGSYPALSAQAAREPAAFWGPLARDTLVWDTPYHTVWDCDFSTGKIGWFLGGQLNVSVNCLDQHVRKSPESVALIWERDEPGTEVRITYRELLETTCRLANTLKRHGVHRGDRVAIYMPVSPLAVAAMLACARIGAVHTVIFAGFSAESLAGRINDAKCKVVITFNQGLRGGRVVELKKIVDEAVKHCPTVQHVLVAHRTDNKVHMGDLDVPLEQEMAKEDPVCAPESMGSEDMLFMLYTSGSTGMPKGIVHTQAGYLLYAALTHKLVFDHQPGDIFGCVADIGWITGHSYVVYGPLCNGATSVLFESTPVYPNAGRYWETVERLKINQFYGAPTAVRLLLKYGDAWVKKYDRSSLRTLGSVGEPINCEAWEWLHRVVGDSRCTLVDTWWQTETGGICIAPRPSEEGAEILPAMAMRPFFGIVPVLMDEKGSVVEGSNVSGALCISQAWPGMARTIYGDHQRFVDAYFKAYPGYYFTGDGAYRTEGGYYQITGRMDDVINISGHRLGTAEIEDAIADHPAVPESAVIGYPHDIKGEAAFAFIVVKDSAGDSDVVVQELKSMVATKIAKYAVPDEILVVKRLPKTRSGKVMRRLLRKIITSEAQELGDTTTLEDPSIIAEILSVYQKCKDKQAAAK
Procedure, shortened: (§1)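 Test compound was serially diluted in DMSO and added to ACSS1 (2 nM) or ACSS3 (25 nM). Acetate reaction: HEPES pH 7.4 buffer with 140 mM NaCl; final 5 mM acetate, 50 μM ATP, 5 μM CoA. Propionate reaction: HEPES/KCl/CHAPS buffer; final 5 mM propionate, 10 μM ATP, 100 μM CoA. Incubation 120 min, then AMP detected by terbium-antibody/tracer TR-FRET after 30 min. Percent inhibition was set against no-enzyme and DMSO controls.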

[5] = target: T2, recombinant human ACSS3 (Homo sapiens, UniProt Q9H6R3); test: TranScreener AMP biochemical assay of ACSS3 activity; conditions: regardless of the substrate (acetate or propionate)
T2 sequence (Q9H6R3 30-686): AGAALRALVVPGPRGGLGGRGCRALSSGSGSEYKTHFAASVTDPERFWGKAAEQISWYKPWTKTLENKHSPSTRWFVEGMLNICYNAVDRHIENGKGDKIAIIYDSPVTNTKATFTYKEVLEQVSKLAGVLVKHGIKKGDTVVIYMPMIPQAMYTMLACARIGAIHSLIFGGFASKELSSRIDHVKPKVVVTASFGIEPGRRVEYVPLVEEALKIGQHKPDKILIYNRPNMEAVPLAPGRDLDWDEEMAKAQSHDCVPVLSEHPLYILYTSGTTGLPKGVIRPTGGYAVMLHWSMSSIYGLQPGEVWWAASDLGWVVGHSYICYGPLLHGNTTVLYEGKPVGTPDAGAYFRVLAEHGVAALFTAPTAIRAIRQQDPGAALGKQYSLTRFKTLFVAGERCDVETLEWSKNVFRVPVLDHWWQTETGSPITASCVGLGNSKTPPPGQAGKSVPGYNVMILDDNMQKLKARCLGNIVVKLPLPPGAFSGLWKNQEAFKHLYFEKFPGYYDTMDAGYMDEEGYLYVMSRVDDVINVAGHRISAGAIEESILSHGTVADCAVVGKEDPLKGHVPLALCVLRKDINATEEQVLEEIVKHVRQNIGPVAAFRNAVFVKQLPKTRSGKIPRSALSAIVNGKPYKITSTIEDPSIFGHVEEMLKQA
Procedure, shortened: as §1

[6] = Water solubility in PBS; format: physicochemical; conditions: PBS buffer pH 7.4, room temperature
Procedure, shortened: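 10 mg test compound in 1 mL PBS pH 7.4, sonicated 30 min, vortexed 30 min at low speed, then left 16–24 h at room temperature. Filtered (0.22 μm) and 10-fold serially diluted in triplicate in ACN:water (1:1). Internal standard added; LC-MS/MS quantitation against a five-standard calibration curve.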

Row | aqueous solubility [6] | SMILES | phosphorylation of ERK [1] | phosphorylation of ERK [2] | phosphorylation of ERK [3] | inhibitory activity towards ACSS1 [4] | inhibitory activity towards ACSS3 [5]
1 | – | CS(=O)(=O)CCNCc1ccc(-c2ccc3ncnc(Nc4ccc(OCc5cccc(F)c5)c(Cl)c4)c3c2)o1 [lapatinib] | decreases phosphorylation of ERK | decreases phosphorylation of ERK | decreases phosphorylation of ERK | – | –
2 | poorly soluble | COCCNC(=O)Nc1ccc2nc(-c3cccs3)c(-c3cccs3)nc2c1 [VY-3-249, 1-(2,3-di(thiophen-2-yl)quinoxalin-6-yl)-3-(2-methoxyethyl)urea, reference compound] | – | – | – | neither VY-3-249 nor VY-3-135 displayed any inhibitory activity | neither VY-3-249 nor VY-3-135 displayed any inhibitory activity

Reference: paper PMC8026699 (Cancer research, 2021)
